In ChEMBL document CHEMBL1800075, “Tricyclic imidazole antagonists of the Neuropeptide S Receptor” (Bioorg Med Chem Lett, 2010):

Tests used:
[1] = Lipophilicity, log D of the compound by HPLC method; type: physicochemical
[2] = Drug level in rat cerebrospinal fluid at 75 mg/kg, ip after 30 mins; type: ADME, organism-based; design: dose 75 mg/kg, route intraperitoneal; settings: read-out: Drug uptake
Summary of the method: (§1)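 Compound given to rats at 75 mpk IP as a solution in 25% HPB-cyclodextrin. CSF and plasma sampled at 30 min and 2 h.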

[3] = Inhibition of sodium channel site 2
[4] = Drug level in rat cerebrospinal fluid at 75 mg/kg, ip after 2 hrs; type: ADME, organism-based; design: dose 75 mg/kg, route intraperitoneal; settings: read-out: Drug uptake; summary of the method: as §1
[5] = Ratio drug level in CSF to plasma in rat at 75 mg/kg, ip; type: ADME, organism-based; design: dose 75 mg/kg, route intraperitoneal; summary of the method: as §1
[6] = molecular target: rat MDR1 (ABCB1, P-glycoprotein) (Rattus norvegicus, UniProt P43245); assay: Permeability of the compound assessed as rat MDR1-mediated directional transport ratio by cell based assay; settings: not told
Summary of the method: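 Rat MDR1 directional transport ratio, calculated as (B–A)/(A–B). Average of three experiments; interassay variability 20%.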

Neuropeptide S receptor = molecular target: T1, Neuropeptide S receptor (Homo sapiens, UniProt Q6W5P4); assay: Antagonist activity at human recombinant NPS receptor expressed in CHOK1 cells assessed as inhibition of NPS-induced calcium mobilization by FLIPR assay; type: functional, cell-based, CHO-K1
T1 sequence (Q6W5P4 whole entry): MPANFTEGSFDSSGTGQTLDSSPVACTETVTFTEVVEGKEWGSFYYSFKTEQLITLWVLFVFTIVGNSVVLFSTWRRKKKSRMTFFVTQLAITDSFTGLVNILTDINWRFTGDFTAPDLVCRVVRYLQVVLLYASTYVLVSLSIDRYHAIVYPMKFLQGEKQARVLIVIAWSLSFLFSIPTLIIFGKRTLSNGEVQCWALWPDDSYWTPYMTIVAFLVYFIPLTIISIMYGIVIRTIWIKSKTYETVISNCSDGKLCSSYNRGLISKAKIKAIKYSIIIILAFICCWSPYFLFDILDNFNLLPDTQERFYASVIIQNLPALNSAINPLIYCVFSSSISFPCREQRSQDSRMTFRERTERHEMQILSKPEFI
Summary of the method: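 Dual-sequence FLIPR Ca2+ mobilization on CHOK1 cells expressing recombinant NPSR, plated 24 h ahead at 15 K cells/well. Cells washed and loaded with Fluo4AM for 1 h at 37 °C, 5% CO2. Inhibition taken relative to NPS-stimulated control wells; IC50 from 4-parameter logistic fits; mean ± S.D. of multiple determinations.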

[7] = Inhibition of melatonin receptor
Thromboxane A2 receptor = molecular target: T2, Thromboxane A2 receptor (Homo sapiens, UniProt P21731); assay: Inhibition of thromboxane A2 receptor
T2 sequence (P21731 whole entry): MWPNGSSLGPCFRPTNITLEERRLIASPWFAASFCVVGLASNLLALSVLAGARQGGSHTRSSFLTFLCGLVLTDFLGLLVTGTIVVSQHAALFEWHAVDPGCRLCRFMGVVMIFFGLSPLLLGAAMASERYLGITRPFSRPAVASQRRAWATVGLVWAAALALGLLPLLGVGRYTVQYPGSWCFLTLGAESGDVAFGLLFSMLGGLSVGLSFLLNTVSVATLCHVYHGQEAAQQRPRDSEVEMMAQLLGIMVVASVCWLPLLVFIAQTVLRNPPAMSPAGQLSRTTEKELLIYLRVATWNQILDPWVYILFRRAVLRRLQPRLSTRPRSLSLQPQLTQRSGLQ

[8] = AUC (0 to infinity) in rat at 2 mg/kg, po; type: ADME, organism-based; design: time infinity, dose 2 mg/kg, route oral; settings: plasma
[9] = Unbound fraction in rat plasma by ultracentrifugation; type: ADME, cell-free
[10] = Passive permeability of the compound; type: ADME; settings: not told
[11] = AUC (0 to infinity) in rat at 10 mg/kg, po; type: ADME, organism-based; design: time infinity, dose 10 mg/kg, route oral; settings: plasma
[12] = Clearance in iv dosed rat; type: ADME, organism-based; settings: in vivo
Summary of the method: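 IV clearance in rats measured in cassette dosing experiments.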

[13] = Lipophilicity, log P of the compound; type: physicochemical; settings: octanol/water
[14] = Drug level in plasma of rat at 30 mg/kg, ip measured after 30 mins; type: ADME, organism-based; design: dose 30 mg/kg, route intraperitoneal
Summary of the method: (§2)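 Compound dosed to rats at 30 mpk IP. Plasma levels measured at 30 min, 1 h and 2 h. Unbound exposures obtained by correcting for plasma free fraction.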

[15] = Drug level in plasma of rat at 30 mg/kg, ip measured after 2 hrs; type: ADME, organism-based; design: dose 30 mg/kg, route intraperitoneal; summary of the method: as §2
Plasma [16] = assay: Unbound free concentration in rat plasma at 30 mg/kg, ip measured after 1 hr; type: ADME, organism-based; design: dose 30 mg/kg, route intraperitoneal; settings: in vivo; summary of the method: as §2
Plasma [17] = assay: Unbound free concentration in rat plasma at 30 mg/kg, ip measured after 30 mins; type: ADME, organism-based; design: dose 30 mg/kg, route intraperitoneal; settings: in vivo, 0.5 h; summary of the method: as §2
Plasma [18] = assay: Unbound free concentration in rat plasma at 30 mg/kg, ip measured after 2 hrs; type: ADME, organism-based; design: dose 30 mg/kg, route intraperitoneal; settings: in vivo; summary of the method: as §2
Cannabinoid receptor 1 = Cannabinoid receptor 1 (Homo sapiens, UniProt P21554); assay: Inhibition of CB1 receptor
[19] = Drug level in plasma of rat at 30 mg/kg, ip measured after 1 hr; type: ADME, organism-based; design: dose 30 mg/kg, route intraperitoneal; summary of the method: as §2

Chain of rat MDR1 (ABCB1, P-glycoprotein) (P43245 whole entry): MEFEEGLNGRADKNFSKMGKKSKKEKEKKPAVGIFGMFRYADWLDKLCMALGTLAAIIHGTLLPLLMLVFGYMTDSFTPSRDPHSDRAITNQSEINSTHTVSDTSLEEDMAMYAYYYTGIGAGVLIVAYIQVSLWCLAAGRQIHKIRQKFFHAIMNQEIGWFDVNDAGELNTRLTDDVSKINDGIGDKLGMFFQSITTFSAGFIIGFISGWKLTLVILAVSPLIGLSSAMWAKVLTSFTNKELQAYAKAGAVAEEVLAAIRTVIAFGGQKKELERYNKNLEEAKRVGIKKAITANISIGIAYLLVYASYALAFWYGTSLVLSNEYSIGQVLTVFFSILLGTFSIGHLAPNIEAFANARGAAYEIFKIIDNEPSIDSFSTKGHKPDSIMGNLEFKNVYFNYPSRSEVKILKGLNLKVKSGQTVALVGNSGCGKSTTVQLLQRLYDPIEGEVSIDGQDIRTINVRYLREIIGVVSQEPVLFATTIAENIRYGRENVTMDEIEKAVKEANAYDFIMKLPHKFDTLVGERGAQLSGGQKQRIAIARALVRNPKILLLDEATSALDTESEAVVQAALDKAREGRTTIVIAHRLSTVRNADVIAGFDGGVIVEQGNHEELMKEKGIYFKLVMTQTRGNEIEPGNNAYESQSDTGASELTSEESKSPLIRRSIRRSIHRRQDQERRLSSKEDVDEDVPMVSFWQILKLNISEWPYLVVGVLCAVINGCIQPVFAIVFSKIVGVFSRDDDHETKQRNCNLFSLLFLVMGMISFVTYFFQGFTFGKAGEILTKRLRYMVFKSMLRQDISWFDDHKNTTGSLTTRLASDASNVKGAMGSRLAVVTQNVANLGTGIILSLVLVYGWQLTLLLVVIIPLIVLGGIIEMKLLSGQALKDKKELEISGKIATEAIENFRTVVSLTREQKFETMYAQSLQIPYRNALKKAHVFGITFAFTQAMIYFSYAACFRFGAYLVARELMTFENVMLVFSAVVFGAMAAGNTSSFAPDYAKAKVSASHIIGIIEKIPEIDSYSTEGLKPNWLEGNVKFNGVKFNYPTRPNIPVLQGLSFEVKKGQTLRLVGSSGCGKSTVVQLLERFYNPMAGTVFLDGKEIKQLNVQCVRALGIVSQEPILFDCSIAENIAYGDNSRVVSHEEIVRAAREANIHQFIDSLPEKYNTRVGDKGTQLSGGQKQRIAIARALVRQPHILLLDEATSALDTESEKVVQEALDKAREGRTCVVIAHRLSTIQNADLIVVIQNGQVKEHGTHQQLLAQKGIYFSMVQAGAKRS
Chain of Cannabinoid receptor 1 (P21554 whole entry): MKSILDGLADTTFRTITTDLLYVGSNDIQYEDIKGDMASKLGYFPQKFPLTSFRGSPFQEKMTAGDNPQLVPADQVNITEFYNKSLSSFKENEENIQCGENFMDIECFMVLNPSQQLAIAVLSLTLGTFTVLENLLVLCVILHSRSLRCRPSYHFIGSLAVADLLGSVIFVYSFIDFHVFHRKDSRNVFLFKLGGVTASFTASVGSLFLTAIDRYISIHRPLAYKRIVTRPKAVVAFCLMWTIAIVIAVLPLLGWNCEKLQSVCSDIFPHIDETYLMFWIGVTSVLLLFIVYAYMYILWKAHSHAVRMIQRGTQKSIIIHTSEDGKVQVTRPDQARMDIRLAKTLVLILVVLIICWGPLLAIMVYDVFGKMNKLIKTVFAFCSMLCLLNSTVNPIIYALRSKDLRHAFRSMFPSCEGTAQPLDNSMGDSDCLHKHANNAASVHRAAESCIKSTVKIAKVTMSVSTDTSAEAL

Structure (SMILES)	efflux ratio [6]	IC50 (Neuropeptide S receptor) [nM]	fraction unbound [9]	also measured
COc1ccc2c(c1)C(CC1CCOCC1)(c1ccc(Cl)cc1)n1ccnc1-2 (configuration not stated)	1.3	82	0.016	logD [1]: 3.2; concentration at 0.5 h [2]: 594 nM; IC50 [3]: 4 µM; concentration at 2 h [4]: 153 nM; Ratio [5]: 1%; IC50 [7]: 1300 nM; IC50 (Thromboxane A2 receptor): 7 µM; AUC(0-inf) [8]: 0.114 µM·h
Brc1ccc(C2(Cc3cccnc3)c3ccccc3-c3nccn32)cc1 (racemic)	2.1	351	0.021	Papp [10]: 31 ×10⁻⁶ cm/s
Brc1ccc(C2(Cc3ccccc3)c3ccccc3-c3nccn32)cc1 (racemic)		380		
Brc1ccc(C2(CC3CCCC3)c3ccccc3-c3nccn32)cc1 (racemic)		321		
CCN(CC)C(=O)CCC1(c2ccc(Cl)cc2)c2ccccc2-c2nccn21 (racemic)				AUC(0-inf) [11]: 0.18 µM·h; clearance [12]: 38 mL/min/kg
COc1cccc2c1C(CC1CCOCC1)(c1ccc(Cl)cc1)n1ccnc1-2 (configuration not stated)		46	0.008	AUC(0-inf) [11]: 0.425 µM·h
Brc1ccc(C2(CC3CCCC3)c3ccccc3-c3nccn32)cn1 (configuration not stated)	1.3	851	0.013	Papp [10]: 25 ×10⁻⁶ cm/s
O=C(CCC1(c2ccc(Cl)cc2)c2ccccc2-c2nccn21)N1C2CCCC1CC2 (mixture of isomers)	1.7	95	0.006	clearance [12]: 34 mL/min/kg
Fc1ccc(C2(CC3CCOCC3)c3ccccc3-c3nccn32)cc1 (configuration not stated)		660		
N#Cc1ccc(C2(CC3CCCCC3)c3ccccc3-c3nccn32)cc1 (configuration not stated)	1.6	114		Papp [10]: 17 ×10⁻⁶ cm/s
Clc1ccc(C2(CC3CCOCC3)c3ccccc3-c3nccn32)cc1 (configuration not stated)	1.4	134	0.018	Papp [10]: 31 ×10⁻⁶ cm/s
N#Cc1ccc(C2(CC3CCOCC3)c3ccccc3-c3nccn32)cc1 (configuration not stated)		635		
CCC1CCCCN1C(=O)CCC1(c2ccc(Cl)cc2)c2ccccc2-c2nccn21 (mixture of isomers)	1.6	131	0.011	clearance [12]: 20 mL/min/kg
Cc1ccc(C2(Cc3ccccc3)c3ccccc3-c3nccn32)cc1 (configuration not stated)		1320		
Clc1ccc(C2(Cc3ccccc3)c3ccccc3-c3nccn32)cc1 (configuration not stated)		358		
CCN(CC)C(=O)CCC1(c2ccc(Cl)cc2)c2ccccc2-c2nccn21 (single isomer, unassigned)	2.1	90	0.022	
N#Cc1ccc(C2(CC3CCCC3)c3ccccc3-c3nccn32)cc1 (configuration not stated)	0.6	145	0.011	Papp [10]: 22 ×10⁻⁶ cm/s
CCN(CC)C(=O)CCC1(c2ccc(Cl)cc2)c2c(OC)cccc2-c2nccn21 (configuration not stated)	2.9	43	0.013	concentration at 0.5 h [14]: 7.8 µM; concentration at 2 h [15]: 3000 nM; Cp(f) (Plasma [16]): 66 nM; Cp(f) (Plasma [17]): 101 nM; Cp(f) (Plasma [18]): 39 nM; IC50 (Cannabinoid receptor 1): 6 µM; concentration at 1 h [19]: 5.1 µM; AUC(0-inf) [11]: 1.15 µM·h
N#Cc1cccc(C2(Cc3ccccc3)c3ccccc3-c3nccn32)c1 (configuration not stated)		3170		
CCN(C(=O)CCC1(c2ccc(Cl)cc2)c2ccccc2-c2nccn21)C(C)C (racemic)	2.3	138	0.007	clearance [12]: 31 mL/min/kg
Brc1ccc(C2(Cc3ccccc3)c3ccccc3-c3nccn32)cn1 (configuration not stated)		1500		
CC(C1CCN(C(=O)CCC2(c3ccc(Cl)cc3)c3ccccc3-c3nccn32)CC1)N1CCCC1 (mixture of isomers)	34.2	126	0.081	clearance [12]: 38 mL/min/kg

More lines, in order of falling IC50 (Neuropeptide S receptor), values ahead:

efflux ratio [6]	IC50 (Neuropeptide S receptor) [nM]	fraction unbound [9]	Structure (SMILES)	also measured
	2180		Brc1ccc(C2(Cc3ccccc3)c3ccccc3-c3nccn32)nc1 (configuration not stated)	
	1730		Brc1cccc(C2(Cc3ccccc3)c3ccccc3-c3nccn32)c1 (configuration not stated)	
	1460		Brc1ccc(C2(Cc3ccccc3)c3cccnc3-c3nccn32)cc1 (configuration not stated)	
0.9	387	0.17	N#Cc1ccc(C2(Cc3ccccc3)c3ccccc3-c3nccn32)cc1 (configuration not stated)	Papp [10]: 33 ×10⁻⁶ cm/s
1.7	369	< 0.01	N#Cc1ccccc1CC1(c2ccc(Br)cc2)c2ccccc2-c2nccn21 (racemic)	Papp [10]: 17 ×10⁻⁶ cm/s
	336		Fc1ccc(C2(Cc3ccccc3)c3ccccc3-c3nccn32)cc1 (configuration not stated)	
	254		Brc1ccc(C2(CC3CCCCC3)c3ccccc3-c3nccn32)cc1 (racemic)	
2	239	0.029	CC(C1CCN(C(=O)CCC2(c3ccc(Cl)cc3)c3ccccc3-c3nccn32)CC1)N1CCC(F)(F)C1 (mixture of isomers)	clearance [12]: 38 mL/min/kg
	163	0.01	Brc1ccc(C2(Cc3ccccc3)c3ccccc3-c3nccn32)cc1 (stereo in doubt; 2)	logP [13]: > 3.8; Papp [10]: 10 ×10⁻⁶ cm/s
	154		Brc1ccc(C2(CCC3CCOCC3)c3ccccc3-c3nccn32)cc1 (racemic)	
1.4	96	0.008	CC(C)N(C(=O)CCC1(c2ccc(Cl)cc2)c2ccccc2-c2nccn21)C(C)C (racemic)	clearance [12]: 26 mL/min/kg
1.5	92	0.006	C[C@@H]1CC[C@H](C)N1C(=O)CCC1(c2ccc(Cl)cc2)c2ccccc2-c2nccn21 (mixture of isomers)	clearance [12]: 36 mL/min/kg
1.2	92	0.19	Brc1ccc(C2(CC3CCOCC3)c3ccccc3-c3nccn32)cc1 (racemic)	Papp [10]: 31 ×10⁻⁶ cm/s; clearance [12]: 48 mL/min/kg
2.2	50	0.007	COc1ccc2c(c1)C(CCC(=O)N1[C@H](C)CC[C@@H]1C)(c1ccc(Cl)cc1)n1ccnc1-2 (some centres not stated)	AUC(0-inf) [8]: 0.115 µM·h
